Assay results: the RNAGym collection of RNA variant scans (doi:10.1038/s41586-018-0170-7)

B1: tRNA (parent)
chain: GUUCCGUUGGCGUAAUGGUAACGCGUCUCCCUCCUAAGGAGAAGACUGCGGGUUCGAGUCCCGUACGGAACG

Variants of: B1
Assay: yeast fitness, log relative to wild type (ln ratio); higher = fitter; tRNA-Arg(CCU), competitive growth, 37 C, 1 M NaCl
In short: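 Fitness is the natural log of each genotype's generations divided by the wild type's. Generations were derived as OD-scaled log2 output/input frequency from 125 bp paired-end Illumina counts, weighting replicates by inverse variance. Pools of the tRNA-Arg(CCU) variant library, on a HIS3 centromeric plasmid in BY4742 lacking the chromosomal gene, grew ~6.5 generations (~26.5 h) in SC-HIS 1M NaCl at 37 °C after 4 generations in SC-HIS at 30 °C.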

In order of falling “yeast fitness (ln)” value:
1. G1A U2C G6A C66U A70G  -0.00694
2. G1A U2C G6U A70U  -0.00843
3. G1A U2C G6A C66U A70G C71U  -0.0113
4. G1A U2C G6A C66U A69G A70U  -0.0166
5. G1A U2C G6A C46U C66U A69G A70U  -0.0207
6. G1A U2C G6U C66A A70G  -0.0212
7. G1A U2C G6U C46U A69G A70U  -0.0237
8. G1A U2C G6U A43C C46U C66A A70G C71U  -0.0283
9. G1A U2G A43C A70U C71U  -0.0335
10. G1A U2C G6A C27U C66U A70G C71U  -0.0371
11. G1A U2C G6U A43C C66A A69G A70G C71U  -0.0437
12. G1A U2C G6U A43C C46U A70U  -0.0463
13. G1A U2C G6A C27U C46U A70G  -0.0476
14. G1A U2G C27U A43C C46U A70U C71U  -0.0479
15. G1A U2C G6A C27U A43C C46U C66U A69G A70G C71U  -0.0617
16. G1A U2C G6A C27U A43C C46U C66U A70U  -0.0654
17. G1A U2C G6U A43C C46U C66A A69G A70U  -0.0654
18. G1A U2C G6U C46U A69G A70G  -0.0666
19. G1A U2C G6A C27U C46U A70U  -0.0702
20. G1A U2G A43C C46U A69G  -0.0712
21. G1A U2C G6U C46U C66A C71U  -0.0738
22. G1A U2C G6A C27U A70U  -0.0756
23. G1A U2C G6U C27U A43C C46U C66A A70U  -0.0771
24. G1A U2C G6A C27U C46U A70U C71U  -0.0799
25. G1A U2C G6A C66U C71U  -0.083
26. G1A U2C G6A C66U A70U  -0.0837
27. G1A U2C G6A C46U C66U A69G A70G  -0.0859
28. G1A U2C G6A C46U C66U A70U C71U  -0.0901
29. G1A U2C G6A C66U A69G A70G  -0.0913
30. G1A U2C G6U C66U A70U C71U  -0.095
31. G1A U2C G6U C46U C71U  -0.111
32. G1A U2C G6U A70G  -0.113
33. G1A U2G A43C C46U C66U  -0.116
34. G1A U2C G6U C27U A43C C66U A69G A70G C71U  -0.117
35. G1A U2G A69G A70G  -0.118
36. G1A U2G C27U A43C C46U A70G  -0.124
37. G1A U2C G6U A43C C46U A69G A70G  -0.126
38. G1A U2C G6U C27U A70U  -0.134
39. G1A U2G A69G C71U  -0.135
40. G1A U2C G6U C27U C66A A70G  -0.141
41. G1A U2C G6U C46U A69G A70G C71U  -0.15
42. G1A U2C G6U C27U A43C C46U C66A A70G  -0.15
43. G1A U2C G6A C27U A43C C46U C66U A70G  -0.155
44. G1A U2G A43C C46U C66A  -0.156
45. G1A U2C G6A C27U C46U C71U  -0.157
46. G1A U2G A43C A69G A70U  -0.159
47. G1A U2C G6A C66U A70U C71U  -0.159
48. G1A U2G C27U A43C C46U A69G A70U  -0.161
49. G1A U2C G6U C27U C46U C66U A70G C71U  -0.169
50. G1A U2G A43C A69G A70G  -0.172
51. G1A U2G C27U A43C C46U C66A A70G  -0.178
52. G1A U2G A43C C46U A69G C71U  -0.18
53. G1A U2C G6U C27U A70G  -0.186
54. G1A U2C G6U C27U A70G C71U  -0.212
55. G1A U2G A43C C66U A70G C71U  -0.22
56. G1A U2C G6U C27U A43C A70G C71U  -0.22
57. G1A U2G C27U A43C C46U A69G A70G  -0.22
58. G1A U2G A43C C46U C66U C71U  -0.223
59. G1A U2G A43C C66A C71U  -0.228
60. G1A U2G C27U A43C C46U A70U  -0.229
61. G1A U2G A69G A70U  -0.232
62. G1A U2C G6U C66A A70U  -0.234
63. G1A U2G C27U A43C C46U A69G C71U  -0.239
64. G1A U2G A43C C46U C66U A70G C71U  -0.243
65. G1A U2G C27U A43C A70G C71U  -0.246
66. G1A U2C G6U A43C C46U C66A A69G A70G  -0.25
67. G1A U2C G6U A43C C46U C66U A70G C71U  -0.267
68. G1A U2C G6U C27U A43C A70U C71U  -0.294
69. G1A U2G C27U A43C C46U C66A A69G C71U  -0.315
70. G1A U2C G6U C27U A43C C46U C66U A70U C71U  -0.315
71. G1A U2C G6U C27U A43C C46U C66U A69G A70G C71U  -0.316
72. G1A U2G A43C C46U C66U A69G A70G C71U  -0.323
73. G1A U2C G6A C27U C46U C66U A69G A70U C71U  -0.327
74. G1A U2G A43C C46U C66U A69G A70U C71U  -0.341
75. G1A U2G A43C C46U A70G C71U  -0.342
76. G1A U2C G6U A43C C66U A69G A70G C71U  -0.344
77. G1A U2C G6A C27U C46U C66U C71U  -0.348
78. G1A U2G A43C C66A A70U C71U  -0.396
79. G1A U2C G6U C27U C66U A70G C71U  -0.496
80. G1A U2G A43C C66U A69G C71U  -0.497
81. G1A U2C G6U C27U C46U C66U A69G A70U C71U  -0.518
82. G1A U2C G6A C27U A43C C46U C66U A69G A70U C71U  -0.555
83. G1A U2C G6U C27U C46U C66U A69G A70G C71U  -0.699
